Hits are enriched below; roughly 5.8% of the tested compounds scored in any of these assays.
WT yeast gro inh: growth inhibition of WT yeast, mitochondrial fusion screen; mitochondrial fusion phenotypic screen, WT strain; AID 1362; actives 2.1% (n = 190,000); inhibition, % at 10 µM; in the data active = inhibition above about 58%; tested in S. cerevisiae
RBBP9 inhibitor: inhibitors of human serine hydrolase RBBP9; O75884; recombinant RBBP9, FP-Rh probe fluorescence polarization; inhibition, % at 7.94 µM; actives 0.2% (n = 220,000);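 active = inhibition above the campaign mean of all tested compounds plus 3 SD, cut at about 14% in these data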;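 note: plate controls were DMSO wells with RBBP9 for no effect and wells lacking RBBP9 protein for full effect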
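Test system: recombinant human RBBP9. Quantity: 2.5 µM RBBP9 dispensing solution, before mixing. Detection: FP readout at 525/598 nm. Reagent: Serine-hydrolase probe FP-Rh, 375 nM pre-mixing. Measure: % inhibition. Control set: DMSO-treated enzyme wells and wells lacking RBBP9. Buffer or medium: Tris-NaCl-Pluronic buffer, pH 8.0. Times: preincubation 30 min plus labeling 45 min at 25 °C.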
Cl transport mod: modulators of human KCC2 chloride dependent transport | AID 1456 | B-score of Tl+ flux slope (higher = more flux/activation; lower = inhibition) at 10 µM | KCC2 cells, thallium flux FluoZin-2 fluorescence | actives 2.2% (n = 190,000);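 active = thallium flux slope and its plate-corrected score both differing from the plate sample mean at a set confidence after two filtering rounds, in either direction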;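 note: slope of fluorescence scaled to starting intensity during 10 to 20 s after thallium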
ROMK primary: modulates human ROMK potassium channel activity; actives 2% (n = 130,000); B-score at 10 µM; P48048; Tet-inducible ROMK, thallium flux fluorescence; actives lie on both sides;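 active = signal ratio slope over the read window, or its plate-corrected B-score, at least 3 SD from the plate mean, either direction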;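 note: B-score of the F/F0 ratio slope over 7 to 12 s after thallium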
Target sequence (P48048 whole entry, looked up): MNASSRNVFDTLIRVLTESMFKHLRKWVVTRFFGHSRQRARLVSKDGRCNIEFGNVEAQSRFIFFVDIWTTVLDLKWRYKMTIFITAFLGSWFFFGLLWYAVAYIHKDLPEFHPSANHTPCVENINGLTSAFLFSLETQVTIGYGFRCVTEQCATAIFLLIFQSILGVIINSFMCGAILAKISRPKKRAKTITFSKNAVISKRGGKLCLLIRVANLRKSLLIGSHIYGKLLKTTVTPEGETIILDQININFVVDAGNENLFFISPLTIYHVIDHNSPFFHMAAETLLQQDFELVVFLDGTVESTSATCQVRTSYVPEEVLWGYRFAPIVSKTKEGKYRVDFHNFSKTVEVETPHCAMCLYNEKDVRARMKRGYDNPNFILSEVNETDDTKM
NCF1 inh: p47phox (human) inhibition; inhibition, % at 24.7 µM; P14598; p47phox/p22phox peptide binding, fluorescence polarization, 2 h; AID 1274; actives 0.53% (n = 220,000);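 active = inhibition above about 30%, limit read from the data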;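 note: 0% = p47phox with labelled peptide and 100% = labelled peptide alone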
14-3-3 Bad PPI: disrupts binding of bovine 14-3-3 zeta to phospho-Bad peptide | inhibition, % at 21.7 µM | TR-FRET 14-3-3zeta/Dy647-pBad peptide displacement, 1 h | P63103 | actives 0.71% (n = 220,000);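 active = inhibition above about 70%, limit read from the data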;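 note: 0% = full 14-3-3 plus peptide FRET controls and 100% = background without 14-3-3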
Target sequence (P63103 whole entry, looked up): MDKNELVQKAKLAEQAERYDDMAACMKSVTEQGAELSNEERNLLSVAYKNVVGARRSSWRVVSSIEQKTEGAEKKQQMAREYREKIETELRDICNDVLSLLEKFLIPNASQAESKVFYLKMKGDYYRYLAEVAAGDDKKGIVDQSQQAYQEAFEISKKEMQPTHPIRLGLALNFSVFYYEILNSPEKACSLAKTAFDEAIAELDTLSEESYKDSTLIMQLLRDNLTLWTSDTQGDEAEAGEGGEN
* marks the source's active call; other numbers are inactive results.

How did O=C(NC(=S)NNC(=O)c1ccc(Cl)cc1Cl)c1cccnc1 do in these assays?
WT yeast gro inh: -7; RBBP9 inhibitor: -7; Cl transport mod: 1.9; ROMK primary: 1.1; NCF1 inh: -2; 14-3-3 Bad PPI: -12

How did O=C(Oc1ccc2ccccc2c1Cl)N1CCCCCC1 do in these assays?
WT yeast gro inh: 81*; RBBP9 inhibitor: 1; Cl transport mod: -0.9; NCF1 inh: 1; 14-3-3 Bad PPI: 15

What do the screens show for `CCOC(=O)C1=C(C)n2c(s/c(=C/c3cccc([N+](=O)[O-])c3)c2=O)=NC1c1ccc(O)c(OC)c1` (centres undefined)?
WT yeast gro inh: 70*; RBBP9 inhibitor: -7; Cl transport mod: 0.21; ROMK primary: -0.23; NCF1 inh: -38; 14-3-3 Bad PPI: 4

Results for COc1cc(C)c(CNc2cccc(C)c2)cc1C ?
WT yeast gro inh: 5; RBBP9 inhibitor: 5; Cl transport mod: 0.64; ROMK primary: 0.015; NCF1 inh: -2; 14-3-3 Bad PPI: 73*

How did CC(C)(C)c1cc(CN2CCCC(O)C2)c(O)c(C(C)(C)C)c1 (centres undefined) do in these assays?
WT yeast gro inh: 12; RBBP9 inhibitor: -3; ROMK primary: 0.067; NCF1 inh: -6; 14-3-3 Bad PPI: 73*

What do the screens show for `Cc1ccc2nc(N(CCCN(C)C)C(=O)c3sc4ccccc4c3Cl)sc2c1`?
WT yeast gro inh: 89*; RBBP9 inhibitor: -5; Cl transport mod: 0.74; NCF1 inh: 8; 14-3-3 Bad PPI: 2

Results for CCOC(=O)Cn1c(=N)n(Cc2ccccc2)c2ccccc21 ?
WT yeast gro inh: -25; RBBP9 inhibitor: -7; Cl transport mod: 0.16; NCF1 inh: -12; 14-3-3 Bad PPI: -1

Results for COc1ccc(-c2[nH]ncc2CN(C)Cc2nonc2C)c(OC)c1 ?
WT yeast gro inh: 2; RBBP9 inhibitor: -9; ROMK primary: 0.61; NCF1 inh: 3; 14-3-3 Bad PPI: 4

How did CC12CCC(C(=O)N(Cc3ccccc3)Cc3ccccc3)(OC1=O)C2(C)C (centres undefined) do in these assays?
WT yeast gro inh: 79*; RBBP9 inhibitor: 5; NCF1 inh: 3; 14-3-3 Bad PPI: 4

What do the screens show for `CCOc1ccc(OCCOCCOc2ccccc2Cl)cc1`?
WT yeast gro inh: 28; RBBP9 inhibitor: 5; Cl transport mod: 0.16; ROMK primary: -0.3; NCF1 inh: -6; 14-3-3 Bad PPI: -4

Results for O=S(=O)(c1ccc(Br)s1)N1CCN(Cc2ccc3c(c2)OCO3)CC1 ?
WT yeast gro inh: 61*; RBBP9 inhibitor: -4; Cl transport mod: -0.44; ROMK primary: -1.1; NCF1 inh: 2; 14-3-3 Bad PPI: -5

What do the screens show for `Cc1cc(C)c2nc(SCC(=O)NCCC3=CCCCC3)cc(C)c2c1`?
WT yeast gro inh: 4; RBBP9 inhibitor: 2; Cl transport mod: 12*; ROMK primary: -0.27; NCF1 inh: -9; 14-3-3 Bad PPI: -4

What do the screens show for `CCN(C(=O)COC(=O)c1cc(=O)[nH]c2ccccc12)C1CCS(=O)(=O)C1` (centres undefined)?
RBBP9 inhibitor: -4; Cl transport mod: 0.0084; NCF1 inh: 1; 14-3-3 Bad PPI: 4

Results for OCCN1CCN(CCCN2c3ccccc3Sc3ccc(Cl)cc32)CC1 ?
WT yeast gro inh: 96*; RBBP9 inhibitor: 8; Cl transport mod: 0.17; NCF1 inh: 5; 14-3-3 Bad PPI: 3

Results for CN1CCC(N(C)CC(C)(C)NS(=O)(=O)c2ccccc2)CC1 ?
RBBP9 inhibitor: -6; Cl transport mod: 0.27; NCF1 inh: -33; 14-3-3 Bad PPI: 7

What do the screens show for `CN(C)S(=O)(=O)c1cccc(NC(=S)NC2CCCCC2)c1`?
WT yeast gro inh: -4; RBBP9 inhibitor: -6; Cl transport mod: 0.26; ROMK primary: -0.47; NCF1 inh: -3; 14-3-3 Bad PPI: -6

What do the screens show for `Cc1ncc([N+](=O)[O-])n1CC(=O)N/N=C/c1ccccc1F`?
WT yeast gro inh: 15; RBBP9 inhibitor: 2; Cl transport mod: 0.56; ROMK primary: 0.97; NCF1 inh: 1; 14-3-3 Bad PPI: 6

What do the screens show for `COc1ccc2nc3ccccc3nc2c1NC(=O)c1ccc(Cl)cc1Cl`?
WT yeast gro inh: 0; RBBP9 inhibitor: 3; Cl transport mod: inactive; ROMK primary: -1; NCF1 inh: -31; 14-3-3 Bad PPI: -10

Results for O=C(Cn1nc(CNc2ccc(Br)cc2)[n+]2c1CCCCC2)c1ccc([N+](=O)[O-])cc1 ?
RBBP9 inhibitor: 5; Cl transport mod: 0.02; NCF1 inh: 11; 14-3-3 Bad PPI: 2

Results for CCC(C)C(=O)Nc1nnc(SCC(=O)Nc2ccccc2F)s1 (centres undefined) ?
WT yeast gro inh: -17; RBBP9 inhibitor: 2; Cl transport mod: -1.5; ROMK primary: 0.24; NCF1 inh: -5; 14-3-3 Bad PPI: 87*

Results for O=C(CNC(=S)N(Cc1ccccc1F)C1CCCCC1)NCC1CCCO1 (centres undefined) ?
WT yeast gro inh: -5; RBBP9 inhibitor: 5; Cl transport mod: 1.9; ROMK primary: 0.44; NCF1 inh: -1; 14-3-3 Bad PPI: -11

What do the screens show for `O=C(CCn1c(=S)oc2ccccc21)Nc1cccc(O)c1`?
WT yeast gro inh: -11; RBBP9 inhibitor: -4; Cl transport mod: -0.25; ROMK primary: -0.54; NCF1 inh: 3; 14-3-3 Bad PPI: -2

How did c1cncc(-c2nc(NCc3ccco3)c3ccccc3n2)c1 do in these assays?
WT yeast gro inh: -6; RBBP9 inhibitor: -7; NCF1 inh: -9; 14-3-3 Bad PPI: 67

Results for COc1ccc(OC)c(N)c1 ?
WT yeast gro inh: -7; RBBP9 inhibitor: 7; Cl transport mod: -2.8; NCF1 inh: 106*; 14-3-3 Bad PPI: 33

Results for CCC(=O)N1CCN(c2ccccc2NC(=O)COc2cccc(C)c2)CC1 ?
WT yeast gro inh: 11; RBBP9 inhibitor: -1; Cl transport mod: 13*; NCF1 inh: 1; 14-3-3 Bad PPI: -9

What do the screens show for `COc1ccc(S(=O)(=O)O/N=C2\CCCc3ccccc32)cc1`?
WT yeast gro inh: 12; RBBP9 inhibitor: -3; Cl transport mod: 0.65; ROMK primary: -0.66; NCF1 inh: 42*; 14-3-3 Bad PPI: 23

How did Cc1ccc(NC(CNS(=O)(=O)c2ccc(Cl)cc2)c2ccccc2)cc1 (centres undefined) do in these assays?
WT yeast gro inh: 88*; RBBP9 inhibitor: 3; NCF1 inh: -3; 14-3-3 Bad PPI: -12

Results for CC(C)c1ccc(C2CC(c3ccc(Br)cc3)=NN2C(N)=S)cc1 (centres undefined) ?
WT yeast gro inh: 65*; RBBP9 inhibitor: 4; Cl transport mod: 0.14; ROMK primary: 0.43; NCF1 inh: -3; 14-3-3 Bad PPI: 6

Results for Cc1ccc(C2CC(c3cccs3)=NN2S(=O)(=O)c2ccc(C)cc2)cc1 (centres undefined) ?
WT yeast gro inh: 61*; RBBP9 inhibitor: 1; Cl transport mod: 0.11; NCF1 inh: -119; 14-3-3 Bad PPI: -4
